Results on eight compounds are retold here after ChEMBL document CHEMBL4765357, “Development of small-molecule inhibitors of fatty acyl-AMP and fatty acyl-CoA ligases in Mycobacterium tuberculosis” (Eur J Med Chem, 2020).

Values after ≈ are worked out from the molar mass of the structure shown.

One may read the MIC as the lowest concentration found to suppress growth.

For assay [1], the system named is Mycobacterium tuberculosis. The assay is described as follows: Antimycobacterial activity against isoniazid/rifampicin/ethambutol/para-aminosalicylic acid extensively drug-resistant Mycobacterium tuberculosis assessed as inhibition of bacterial growth under GAST medium condition after 7 to 14 days by broth microdilution method. Conditions: time 7-14 day. In kind it is functional. An outline of the steps:
(§1)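 Clinical MDR/XDR Mtb strains tested by broth microdilution in GAST or 7H9 with tyloxapol (0.05%), BSA fraction V (5 g/L) and NaCl (0.8 g/L) plus a carbon source. Compounds were dosed from DMSO stocks against DMSO vehicle controls. Inoculum was 10⁴-10⁵ cells per assay, with growth monitored at days 7 and 14. MIC is the concentration causing >99% inhibition.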

For assay [2], the system named is Mycobacterium tuberculosis. Nature of the assay: Antimycobacterial activity against isoniazid/rifampicin/ethambutol/kanamycin/ofloxacin multidrug-resistant Mycobacterium tuberculosis assessed as inhibition of bacterial growth under GAST medium condition after 7 to 14 days by broth microdilution method. It is filed as functional. Conditions: time 7-14 day. An outline of the steps:
as §1
On the technique in general: Broth dilution looks for growth in wells or tubes with falling amounts of substance.

The subject of assay [3] is Mycobacterium tuberculosis. The assay is described as follows: Antimycobacterial activity against isoniazid/rifampicin/ethambutol/pyrazinamide/streptomycin/kanamycin/para-aminosalicylic acid/prothionamide multidrug-resistant Mycobacterium tuberculosis assessed as inhibition of bacterial growth under 7H9 medium condition after 7 to 14 days by broth microdilution method. In kind it is functional. Conditions: time 7-14 day. An outline of the steps:
as §1

The subject of assay [4] is Mycobacterium tuberculosis. The assay is described as follows: Antimycobacterial activity against isoniazid/rifampicin/ethambutol/streptomycin/ofloxacin/para-aminosalicylic acid/prothionamide multidrug-resistant Mycobacterium tuberculosis assessed as inhibition of bacterial growth under GAST medium condition after 7 to 14 days by broth microdilution method. In kind it is functional. Particulars: time 7-14 day. In outline: as §1

Assay [5] concerns Mycobacterium tuberculosis. The assay is described as follows: Antimycobacterial activity against isoniazid/rifampicin/ethambutol/kanamycin/ofloxacin multidrug-resistant Mycobacterium tuberculosis assessed as inhibition of bacterial growth under 7H9 medium condition after 7 to 14 days by broth microdilution method. In kind it is functional. Particulars: time 7-14 day. In outline:
as §1

The subject of assay [6] is Mycobacterium tuberculosis. The assay is described as follows: Antimycobacterial activity against isoniazid/rifampicin/ethambutol/streptomycin/ofloxacin/para-aminosalicylic acid/prothionamide multidrug-resistant Mycobacterium tuberculosis assessed as inhibition of bacterial growth under 7H9 medium condition after 7 to 14 days by broth microdilution method. It is filed as functional. Conditions: time 7-14 day. An outline of the steps: as §1

The subject of assay [7] is Mycobacterium tuberculosis. Nature of the assay: Antimycobacterial activity against isoniazid/rifampicin/ethambutol/pyrazinamide/streptomycin/kanamycin/para-aminosalicylic acid/prothionamide multidrug-resistant Mycobacterium tuberculosis assessed as inhibition of bacterial growth under 7H9 medium condition after 7 to 14 days in presence of tylo-xapol by broth microdilution method. In kind it is functional. Conditions: time 7-14 day. An outline of the steps: as §1

Assay [8] has as its system Mycobacterium tuberculosis. Nature of the assay: Antimycobacterial activity against isoniazid/rifampicin/ethambutol/pyrazinamide/streptomycin/kanamycin/para-aminosalicylic acid/prothionamide multidrug-resistant Mycobacterium tuberculosis assessed as inhibition of bacterial growth under GAST medium condition after 7 to 14 days by broth microdilution method. It is filed as functional. Particulars: time 7-14 day. An outline of the steps:
as §1

In assay [9] the test system is Mycobacterium tuberculosis. The assay is described as follows: Antimycobacterial activity against isoniazid/rifampicin/ethambutol/para-aminosalicylic acid extensively drug-resistant Mycobacterium tuberculosis assessed as inhibition of bacterial growth under 7H9 medium condition after 7 to 14 days by broth microdilution method. It is filed as functional. Conditions: time 7-14 day. An outline of the steps:
as §1

The target in assay [10] is T1, Long-chain-fatty-acid--AMP ligase FadD32 (Mycobacterium tuberculosis (strain ATCC 25618 / H37Rv), UniProt O53580).
T1 sequence (O53580 whole entry): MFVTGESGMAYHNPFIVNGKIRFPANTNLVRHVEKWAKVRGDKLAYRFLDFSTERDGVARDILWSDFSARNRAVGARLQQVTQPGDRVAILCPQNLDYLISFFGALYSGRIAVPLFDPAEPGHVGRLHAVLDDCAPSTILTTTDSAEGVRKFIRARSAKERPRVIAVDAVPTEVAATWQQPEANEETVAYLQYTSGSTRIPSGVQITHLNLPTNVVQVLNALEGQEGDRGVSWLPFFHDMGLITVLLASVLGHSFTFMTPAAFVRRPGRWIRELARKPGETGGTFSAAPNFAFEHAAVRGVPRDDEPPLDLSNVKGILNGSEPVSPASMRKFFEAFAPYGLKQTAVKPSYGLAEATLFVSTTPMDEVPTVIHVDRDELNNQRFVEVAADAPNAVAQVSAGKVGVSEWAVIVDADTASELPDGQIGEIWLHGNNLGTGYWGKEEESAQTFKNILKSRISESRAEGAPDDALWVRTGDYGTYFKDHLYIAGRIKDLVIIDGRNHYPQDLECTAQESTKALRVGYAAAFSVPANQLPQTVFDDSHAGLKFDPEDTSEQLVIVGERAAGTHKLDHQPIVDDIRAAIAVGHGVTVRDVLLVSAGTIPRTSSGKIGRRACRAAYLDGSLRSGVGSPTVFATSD
The assay is described as follows: Inhibition of Mycobacterium tuberculosis H37Rv FAAL32 expressed in Escherichia coli BL21(DE3) cells incubated for 2 hrs in presence of [C14] fatty acid by SDS-PAGE analysis. Particulars: read-out: Ki(app).

Regarding `CCCCCCCCCOCC(=O)NS(=O)(=O)OC[C@H]1O[C@@H](n2cnc3c(N)ncnc32)[C@H](O)[C@@H]1O`, the MIC was determined as 0.78 µM (≈ 0.414 µg/mL) in assay [1]; 0.39 µM (≈ 0.207 µg/mL) in assay [2]; 12.5 µM (≈ 6.63 µg/mL) in [3]; 6.25 µM (≈ 3.32 µg/mL) in assay [4]; 6.25 µM (≈ 3.32 µg/mL) in assay [5]; 50 µM (≈ 26.5 µg/mL) in assay [6]. In addition, the minimal inhibitory concentration (MIC) in assay [7] was 12.5 µM; in [8], 1.56 µM (≈ 0.828 µg/mL); in assay [9] it was 6.25 µM (≈ 3.32 µg/mL).
`Nc1ncnc2c1ncn2[C@@H]1O[C@H](COS(=O)(=O)NC(=O)CCCCCCCCCCOc2ccccc2)[C@@H](O)[C@H]1O`: the minimal inhibitory concentration (MIC) in assay [3] turned out to be 12.5 µM (≈ 7.58 µg/mL); in assay [4], 625 µM (≈ 379 µg/mL); in assay [5], 12.5 µM (≈ 7.58 µg/mL); in assay [6] it was 50 µM (≈ 30.3 µg/mL); in assay [7], 12.5 µM; in assay [8] it was 6.25 µM (≈ 3.79 µg/mL). Moreover, the minimal inhibitory concentration (MIC) in assay [9] amounted to 12.5 µM (≈ 7.58 µg/mL).
As for `CCCCCCCCCCCC(=O)NS(=O)(=O)OC[C@H]1O[C@@H](n2cnc3c(N)ncnc32)[C@H](O)[C@@H]1O`, the minimal inhibitory concentration (MIC) in assay [1] worked out at 6.25 µM (≈ 3.3 µg/mL); in [2], 3.13 µM (≈ 1.65 µg/mL); in assay [3], 12.5 µM (≈ 6.61 µg/mL); in assay [4] it was 12.5 µM (≈ 6.61 µg/mL); in assay [5], 6.25 µM (≈ 3.3 µg/mL); in [6], 12.5 µM (≈ 6.61 µg/mL). Further, the minimal inhibitory concentration (MIC) in assay [7] amounted to 12.5 µM; in assay [8], 25 µM (≈ 13.2 µg/mL); in [9], 6.25 µM (≈ 3.3 µg/mL).
With `CCCCCCCCCCCCCC(=O)NS(=O)(=O)OC[C@H]1O[C@@H](n2cnc3c(N)ncnc32)[C@H](O)[C@@H]1O`, the minimal inhibitory concentration (MIC) in [1] worked out at 6.25 µM (≈ 3.48 µg/mL); in assay [2], 6.25 µM (≈ 3.48 µg/mL); in [3], 25 µM (≈ 13.9 µg/mL); in [4] it was 12.5 µM (≈ 6.96 µg/mL); in [5], 3.13 µM (≈ 1.74 µg/mL); in assay [6] it was 12.5 µM (≈ 6.96 µg/mL). The MIC is 12.5 µM in assay [7], 12.5 µM (≈ 6.96 µg/mL) in assay [8] and 6.25 µM (≈ 3.48 µg/mL) in [9].
As for `NNC(=O)c1ccncc1` [ISONIAZID], the minimal inhibitory concentration (MIC) in [1] came to 4 µM (≈ 0.549 µg/mL); in assay [2], 4 µM (≈ 0.549 µg/mL); in [3], 2 µM (≈ 0.274 µg/mL); in assay [4], 8 µM (≈ 1.1 µg/mL); in assay [5], 2 µM (≈ 0.274 µg/mL); in [6], 8 µM (≈ 1.1 µg/mL). Further, the minimal inhibitory concentration (MIC) was 2 µM in assay [7], above 8 µM in assay [8] and 2 µM (≈ 0.274 µg/mL) in assay [9].
Take `[N-]=[N+]=NCCCCCCCCCCCC(=O)NS(=O)(=O)OC[C@H]1O[C@@H](n2cnc3c(N)ncnc32)[C@H](O)[C@@H]1O`: the MIC in assay [1] is 3.13 µM (≈ 1.78 µg/mL); in [2] it was 3.13 µM (≈ 1.78 µg/mL); in [3], 50 µM (≈ 28.5 µg/mL); in assay [4], 625 µM (≈ 356 µg/mL); in [5], 625 µM (≈ 356 µg/mL); in assay [6], 25 µM (≈ 14.2 µg/mL). The minimal inhibitory concentration (MIC) in assay [7] was found to be 6.25 µM; in assay [8], 3.13 µM (≈ 1.78 µg/mL); in [9], 12.5 µM (≈ 7.12 µg/mL).
As for `C=CCCCCCCCCC(=O)NS(=O)(=O)OC[C@H]1O[C@@H](n2cnc3c(N)ncnc32)[C@H](O)[C@@H]1O`, the MIC amounted to 3.13 µM (≈ 1.6 µg/mL) in assay [1]; 3.13 µM (≈ 1.6 µg/mL) in assay [2]; 50 µM (≈ 25.6 µg/mL) in assay [3]; 3.13 µM (≈ 1.6 µg/mL) in [4]; 625 µM (≈ 320 µg/mL) in assay [5]; 25 µM (≈ 12.8 µg/mL) in assay [6]. Also, the values for the minimal inhibitory concentration (MIC) in [7], in assay [8] and in [9] were 6.25 µM, 3.13 µM (≈ 1.6 µg/mL) and 12.5 µM (≈ 6.41 µg/mL), respectively.
`CCCCCCCCCCCCOP(=O)(O)OC[C@H]1O[C@@H](n2cnc3c(N)ncnc32)[C@H](O)[C@@H]1O`: in assay [10], the Ki worked out at 110 nM.
